The text below walks through data of ChEMBL document CHEMBL1795280, “Design, synthesis and activity of a potent, selective series of N-aryl pyridinone inhibitors of p38 kinase” (Bioorg Med Chem Lett, 2011).

Data set [1] has as its target Mitogen-activated protein kinase 14 (Homo sapiens, UniProt Q16539). Nature of the data set: Inhibition of p38alpha assessed as phosphorylation of […] after 60 mins by fluorescence assay. In a few lines: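 Cascade assay in which activated p38α (6 pM final) activates unactivated MK2 (1 nM), which phosphorylates FITC-labelled Hsp27 peptide (1 nM) with […]. Inhibitor 0.2–10,000 nM. Room temperature, 60 min, EDTA quench. Phospho-peptide quantified by Caliper LabChip; IC50.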

A short description of data set [2]: Solubility of the compound. The format is physicochemical.
Data set [3] is described as follows: Bioavailability in iv and po dosed Sprague-Dawley rat. Type of data set: ADME, organism-based. The conditions noted are these: in vivo.
The nature of data set [4]: Half life in iv and po dosed Sprague-Dawley rat. The format is ADME, organism-based. Particulars: in vivo.
A short description of data set [5]: Metabolic stability in rat liver microsomes assessed as compound remaining at 2 uM after 45 mins by LC/MS analysis. Type of data set: ADME, Microsome. Particulars: read-out: Stability.
The subject of a further data set is Rattus norvegicus. As to the kind of experiment: Antiinflammatory activity in Lewis rat assessed as inhibition of LPS-induced TNFalpha production at 5 mg/kg, po administered 4 hrs before LPS challenge by ELISA. The format is functional. In a few lines:
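Adult male Lewis rats (225–250 g), fasted 18 h with free access to water. Compound or vehicle given by oral gavage (1 mL). LPS (E. coli 0111:B4) given 1 mg/kg i.v. in saline 2, 4 or 6 h later. Serum taken by cardiac puncture 90 min after LPS. TNFα quantified against a recombinant rat TNF standard curve with a four-parameter fit. Two vehicle groups per experiment, three experiments.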

The nature of data set [6]: Metabolic stability in human liver microsomes assessed as compound remaining at 2 uM after 45 mins by LC/MS analysis. Type of data set: ADME, Microsome. The conditions noted are these: read-out: Stability.
Data set [7] in a line: Clearance in iv and po dosed Sprague-Dawley rat. Type of data set: ADME, organism-based. The conditions noted are these: in vivo.
In another data set the test system is PBMC. Nature of the data set: Antiinflammatory activity in human PBMC assessed as inhibition of LPS-induced TNFalpha production treated 1 hr before LPS challenge measured after 18 hrs. Type of data set: functional, cell-based. In a few lines: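 PBMCs isolated by Ficoll from heparinized blood of two healthy donors, in DMEM with 5% endotoxin-free FBS, 2.5 × 10⁵ cells/well. Pretreated 1 h with compound (0.0001–25 µM range), then stimulated 18 h with 22 ng/ml LPS. Final DMSO 0.25%. Secreted TNFα measured by MSD; IC50 reported.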

Chain of Mitogen-activated protein kinase 14 (Q16539 whole entry): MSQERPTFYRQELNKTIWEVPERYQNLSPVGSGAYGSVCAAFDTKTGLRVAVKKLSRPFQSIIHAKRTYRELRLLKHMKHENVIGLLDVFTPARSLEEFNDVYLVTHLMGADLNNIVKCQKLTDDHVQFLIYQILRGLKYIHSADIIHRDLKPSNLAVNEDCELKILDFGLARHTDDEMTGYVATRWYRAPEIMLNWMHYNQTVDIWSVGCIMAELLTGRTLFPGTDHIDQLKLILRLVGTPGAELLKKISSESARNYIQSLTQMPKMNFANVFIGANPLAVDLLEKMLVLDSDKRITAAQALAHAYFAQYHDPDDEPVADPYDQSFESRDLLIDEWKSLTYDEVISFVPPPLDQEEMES

On to `Cc1cc(OCc2ccc(F)cc2F)c(Br)c(=O)n1-c1ccc(CNC(N)=O)cc1`, for which, in data set [1], the concentration for half-maximal inhibition (IC50) stood at 142 nM.

As for `Cc1cc(OCc2ccc(F)cc2F)c(Br)c(=O)n1-c1c(F)cccc1F`, the solubility in [2] was < 10 µg/mL. This molecule also displayed a bioavailability in data set [3] of 19%. The concentration for half-maximal inhibition (IC50) in [1] is 3 nM; in the data set with PBMC, 22 nM. Besides, the half-life in data set [4] was 1.9 h. In addition, the remaining at 0.75 h, 2 µM is 80% in [5] and 60% in [6]. The inhibition in vivo at 5 mg/kg with Rattus norvegicus was determined as 38%. The molecule further gave a clearance in [7] of 28.7 mL/min/kg.

As to `Cc1cc(OCc2ccc(F)cc2F)c(Br)c(=O)n1-c1cccc(C(=O)N(C)C)c1`, the IC50 in data set [1] came out at 102 nM.

For `Cc1cc(OCc2ccc(F)cc2F)c(Cl)c(=O)n1-c1c(F)cc(N2CCN(C)CC2)cc1F`, the half-maximal inhibitory concentration (IC50) in data set [1] amounted to 23 nM.

With `Cc1cc(OCc2ccc(F)cc2F)c(Br)c(=O)n1-c1ccc(C(=O)N(C)C)cc1`, the half-maximal inhibitory concentration (IC50) in [1] stood at 746 nM.

For `O=c1c(Br)c(OCc2ccc(F)cc2F)cc(CN2CCOCC2)n1-c1c(F)cccc1F`, the half-inhibitory concentration (IC50) in data set [1] was determined as 9 nM.

On to `Cc1cc(OCc2ccc(F)cc2F)c(Br)c(=O)n1-c1cccc(CNC(=O)CO)c1`, for which the IC50 in data set [1] turned out to be 175 nM.

For the molecule `Cc1cc(OCc2ccc(F)cc2F)c(Br)c(=O)n1-c1ccc(CNC(=O)CN)cc1`, the values for the IC50 (in data set [1]; with PBMC) were 15 nM and 118 nM, respectively. The remaining at 0.75 h, 2 µM in data set [5] came out at 91%; in data set [6], 97%. The inhibition in vivo at 5 mg/kg in the data set on Rattus norvegicus is 64%.

With `Cc1cc(OCc2ccc(F)cc2F)c(Br)c(=O)n1-c1c(F)cc(O)cc1F`, the IC50 in data set [1] came to 15 nM.

As to `Cc1cc(OCc2ccc(F)cc2F)c(Br)c(=O)n1-c1c(F)cc(N(C)C)cc1F`, the IC50 in [1] worked out at 8 nM.

For `Cc1cc(OCc2ccc(F)cc2F)c(Br)c(=O)n1-c1c(F)cc(OCC(N)=O)cc1F`, in data set [1], the IC50 came to 3 nM.

On to `Cc1cc(OCc2ccc(F)cc2)c(Br)c(=O)n1-c1c(Cl)cccc1Cl`, for which, in data set [1], the IC50 was 6 nM.

As to `Cc1cc(OCc2ccc(F)cc2F)c(Br)c(=O)n1-c1ccc(CNC(=O)CO)cc1`, the results for the IC50 (in data set [1]; in the data set with PBMC) were 20 nM and 91 nM, respectively. The remaining at 0.75 h, 2 µM in data set [5] was 83%; in [6], 88%. Moreover, the inhibition in vivo at 5 mg/kg in the data set on Rattus norvegicus came to 43%.

Turning to `Cc1cc(OCc2ccc(F)cc2F)c(Br)c(=O)n1-c1cccc(CN)c1`, in data set [1], the IC50 stood at 681 nM.

On to `CN(C)Cc1cc(OCc2ccc(F)cc2F)c(Cl)c(=O)n1-c1c(F)cccc1F`, for which the half-inhibitory concentration (IC50) in [1] came out at 8 nM.

As for `Cc1cc(OCc2ccc(F)cc2F)c(Br)c(=O)n1-c1ccc(CN)cc1`, in data set [1], the 50% inhibitory concentration (IC50) amounted to 51 nM.

For the molecule `Cc1cc(OCc2ccc(F)cc2F)c(Br)c(=O)n1-c1cccc(CNC(=O)CN)c1`, the IC50 in data set [1] was found to be 261 nM.

Take `CNC(=O)c1cccc(-n2c(C)cc(OCc3ccc(F)cc3F)c(Br)c2=O)c1`: the solubility in data set [2] is < 10 µg/mL. The same molecule yielded a bioavailability in data set [3] of 3%. Further, the half-maximal inhibitory concentration (IC50) was 17 nM in data set [1] and 45 nM in the data set on PBMC. In [4], this molecule showed a half-life of 3.1 h. Also, the remaining at 0.75 h, 2 µM in data set [5] stood at 92%; in [6], 95%. Further, the inhibition in vivo at 5 mg/kg in the data set on Rattus norvegicus is 70%. Moreover, the clearance in data set [7] came out at 8.1 mL/min/kg.

Take `Cc1cc(OCc2ccc(F)cc2F)c(Br)c(=O)n1-c1c(F)cc(N2CCN(C)CC2)cc1F`: the half-inhibitory concentration (IC50) in [1] was 14 nM.

As for `Cc1cc(OCc2ccc(F)cc2F)c(Br)c(=O)n1-c1c(F)cc(OCCO)cc1F`, the half-inhibitory concentration (IC50) came to 7 nM in [1] and 61 nM with PBMC. The remaining at 0.75 h, 2 µM in data set [5] turned out to be 96%; in data set [6], 87%. Further, in the data set with Rattus norvegicus, the inhibition in vivo at 5 mg/kg turned out to be 44%.

As for `Cc1cc(OCc2ccc(F)cc2F)c(Br)c(=O)n1-c1c(Cl)cccc1Cl`, in data set [1], the IC50 worked out at 1 nM.

With `Cc1cc(OCc2ccc(F)cc2F)c(Br)c(=O)n1-c1cccc(CNC(N)=O)c1`, the half-maximal inhibitory concentration (IC50) in data set [1] was 251 nM.

Consider `CNC(=O)c1ccc(-n2c(C)cc(OCc3ccc(F)cc3F)c(Br)c2=O)cc1`, for which the IC50 in data set [1] stood at 126 nM.

As to `Cc1cc(OCc2ccc(F)cc2F)c(Br)c(=O)n1-c1ccc(C(N)=O)cc1`, the half-maximal inhibitory concentration (IC50) in data set [1] turned out to be 122 nM.

For `Cc1cc(OCc2ccccc2)c(Br)c(=O)n1-c1c(Cl)cccc1Cl`, the half-maximal inhibitory concentration (IC50) in data set [1] amounted to 30 nM.
